Data reported in ChEMBL document CHEMBL1155603, “Stilbene glycoside sulfates from Polygonum cuspidatum” (J Nat Prod, 2000).
Active and inactive are the calls of the source. The calls are words filed in the database; no cut-off is given here.

Tests used:
[1] = test system: Candida tropicalis; test: Antifungal activity against Candida tropicalis; type: functional, organism-based
In short: (§1)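 In vitro susceptibility test on yeasts, run by the National Committee for Clinical and Laboratory Standards procedure.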

[2] = test system: Candida albicans; test: Antifungal activity against Candida albicans; type: functional, organism-based; in short: as §1
[3] = test system: Cryptococcus neoformans; test: Antifungal activity against Cryptococcus neoformans; type: functional, organism-based; in short: as §1
[4] = test system: Trichophyton rubrum; test: Antifungal activity against Trichophyton rubrum; type: functional, organism-based
[5] = test system: Fonsecaea pedrosoi; test: Antifungal activity against Fonsecaea pedrosoi; type: functional, organism-based
[6] = test system: Sporothrix schenckii; test: Antifungal activity against Sporothrix schenckii; type: functional, organism-based
[7] = test system: Aspergillus fumigatus; test: Antifungal activity against Aspergillus fumigatus; type: functional, organism-based
[8] = test system: Candida parapsilosis; test: Antifungal activity against Candida parapsilosis; type: functional, organism-based; in short: as §1
[9] = test system: A549; test: Cytotoxicity against human A549 cells after 96 hrs by MTT assay; type: functional, cell-based; settings: A549, 96 h

Row | Structure (SMILES) | Activity [1] | Activity [2] | Activity [3] | Activity [4] | Activity [5] | Activity [6] | Activity [7] | Activity [8] | IC50 [9] [µg/mL]
1 | O=S(=O)(O)Oc1cc(/C=C\c2ccc(O)cc2)cc(O[C@@H]2O[C@H](CO)[C@@H](O)[C@H](O)[C@H]2O)c1 | inactive | inactive | inactive | inactive | inactive | inactive | inactive | inactive | 
2 | O=S(=O)(O)O[C@H]1[C@H](Oc2cc(O)cc(/C=C/c3ccc(O)cc3)c2)O[C@H](CO)[C@@H](O)[C@@H]1O | inactive | inactive | inactive | inactive | inactive | inactive | inactive | inactive | 
3 | O=S(=O)(O)Oc1cc(/C=C/c2ccc(O)cc2)cc(O[C@@H]2O[C@H](CO)[C@@H](O)[C@H](O)[C@H]2O)c1 | inactive | inactive | inactive | inactive | inactive | inactive | inactive | inactive | 
4 | O=S(=O)(O)OC[C@H]1O[C@@H](Oc2cc(O)cc(/C=C/c3ccc(O)cc3)c2)[C@H](O)[C@@H](O)[C@@H]1O | inactive | inactive | inactive | inactive | inactive | inactive | inactive | inactive | 
5 | O=S(=O)(O)OC[C@H]1O[C@@H](Oc2cc(O)cc(/C=C\c3ccc(O)cc3)c2)[C@H](O)[C@@H](O)[C@@H]1O | inactive | inactive | inactive | inactive | inactive | inactive | inactive | inactive | 
6 | O=S(=O)([O-])O[C@H]1[C@H](O)[C@@H](O)[C@H](Oc2cc(O)cc(/C=C/c3ccc(O)cc3)c2)O[C@@H]1CO.[K+] | inactive | inactive | inactive | inactive | inactive | inactive | inactive | inactive | 80
7 | O=S(=O)(O)Oc1ccc(/C=C/c2cc(O)cc(O[C@@H]3O[C@H](CO)[C@@H](O)[C@H](O)[C@H]3O)c2)cc1 | inactive | inactive | inactive | inactive | inactive | inactive | inactive | inactive | 
8 | O=S(=O)(O)O[C@H]1[C@H](O)[C@@H](O)[C@H](Oc2cc(O)cc(/C=C\c3ccc(O)cc3)c2)O[C@@H]1CO | inactive | inactive | inactive | inactive | inactive | inactive | inactive | inactive | 
9 | O=S(=O)(O)O[C@H]1[C@H](Oc2cc(O)cc(/C=C\c3ccc(O)cc3)c2)O[C@H](CO)[C@@H](O)[C@@H]1O | inactive | inactive | inactive | inactive | inactive | inactive | inactive | inactive | 
